What was measured:
[1] = biological target: Delta-type opioid receptor (Homo sapiens, UniProt P41143); experiment: Displacement of [3H]DADLE from human delta opioid receptor expressed in CHO cells
[2] = biological target: Kappa-type opioid receptor (Rattus norvegicus, UniProt P34975); experiment: Displacement of [3H]U69593 from rat kappa opioid receptor expressed in CHO cells
Mu-type opioid receptor = Mu-type opioid receptor (Homo sapiens, UniProt P35372); experiment: Displacement of [3H]DAMGO from human mu opioid receptor expressed in HEK293 cells; assay type: cell-based
Method in brief: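 Radioligand competition binding against [³H]DAMGO on human μ-opioid receptor in transfected HEK-293 cells; affinity derived from displacement of the tritiated ligand.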

Mu-type opioid receptor, sequence (P35372 whole entry): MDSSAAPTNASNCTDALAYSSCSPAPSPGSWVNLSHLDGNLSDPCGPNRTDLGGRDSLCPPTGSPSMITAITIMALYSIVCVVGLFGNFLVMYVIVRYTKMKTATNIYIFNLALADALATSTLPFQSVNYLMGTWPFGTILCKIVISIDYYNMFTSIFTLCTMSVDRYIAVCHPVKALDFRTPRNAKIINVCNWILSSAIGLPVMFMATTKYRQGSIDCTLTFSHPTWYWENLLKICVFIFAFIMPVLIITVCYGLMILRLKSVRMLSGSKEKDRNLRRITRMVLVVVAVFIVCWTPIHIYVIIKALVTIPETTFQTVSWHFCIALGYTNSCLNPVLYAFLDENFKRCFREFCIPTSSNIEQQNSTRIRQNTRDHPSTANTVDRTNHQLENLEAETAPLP
Kappa-type opioid receptor, sequence (P34975 whole entry): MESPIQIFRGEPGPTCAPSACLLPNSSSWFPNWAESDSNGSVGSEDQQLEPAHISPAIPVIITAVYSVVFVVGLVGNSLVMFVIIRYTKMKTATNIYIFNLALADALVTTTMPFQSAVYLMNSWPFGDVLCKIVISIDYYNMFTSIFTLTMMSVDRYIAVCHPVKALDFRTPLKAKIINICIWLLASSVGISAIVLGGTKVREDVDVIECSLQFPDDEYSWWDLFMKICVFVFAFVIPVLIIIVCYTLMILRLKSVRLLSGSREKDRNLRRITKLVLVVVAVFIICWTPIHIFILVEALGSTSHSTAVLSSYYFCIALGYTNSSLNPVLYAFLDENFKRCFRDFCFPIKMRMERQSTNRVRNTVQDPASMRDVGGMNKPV
Delta-type opioid receptor, sequence (P41143 whole entry): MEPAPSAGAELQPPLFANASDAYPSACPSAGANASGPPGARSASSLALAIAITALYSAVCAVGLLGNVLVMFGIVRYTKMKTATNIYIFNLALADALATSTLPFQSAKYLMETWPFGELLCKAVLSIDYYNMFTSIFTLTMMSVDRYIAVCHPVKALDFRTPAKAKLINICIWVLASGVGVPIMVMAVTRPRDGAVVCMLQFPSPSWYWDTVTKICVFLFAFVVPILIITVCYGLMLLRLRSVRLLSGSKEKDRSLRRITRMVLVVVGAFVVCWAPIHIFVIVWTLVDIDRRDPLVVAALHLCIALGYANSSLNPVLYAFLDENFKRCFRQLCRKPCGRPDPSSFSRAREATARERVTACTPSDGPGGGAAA

Row | SMILES | Ki [1] | Ki [2] | Ki (Mu-type opioid receptor)
1 | COc1cccc(C)c1C(=O)C1=CCCN2CCC[C@@H]12 | > 200 µM | 20 µM | > 200 µM
2 | Cc1cccc(O)c1C(=O)C1=CCN2CCC[C@@H]12 | > 200 µM | 35 µM | 3.2 µM
3 | Cc1cccc(O)c1C(=O)C1=CCCCN2CCC[C@@H]12 | > 200 µM | – | 13 µM
4 | Cc1cccc(O)c1C(=O)C1=CCCN2CCC[C@@H]12 | 94 µM | 24 µM | 45 µM
5 | Cc1cccc(O)c1C(=O)C1=CCCN2CCC[C@H]12 [ELAEOCARPENINE] | 14 µM | 12 µM | 18 µM
6 | O=C(C1=CCCN2CCC[C@@H]12)c1ccccc1O | > 200 µM | 83 µM | 49 µM
